Measured values from different studies.
Compare with care: the assays were run in different laboratories.
PIM3: Serine/threonine-protein kinase pim-3 (PIM3, Homo sapiens, UniProt Q86V86)

Structure (SMILES) | target | test | conditions | endpoint | value
Cc1nn(C)cc1-c1nc2c(N3CCN(Cc4ccc(Cl)cc4)CC3)c(Cl)cnc2[nH]1 | PIM3 | binding, competition with immobilised ligand | 1 µM | remaining binding | 100%
N#Cc1ccc(NCCNCC(=O)N2N=CCC2C#N)nc1 (centres unmarked) | Dipeptidyl peptidase 2 (Homo sapiens, UniProt Q9UHL4) | enzyme activity, inhibitor | 10 µM | inhibition | 30%
COc1ncccc1-c1cnn2ccc(N3CCN(C(=O)OC(C)C)CC3)nc12 | Dual specificity testis-specific protein kinase 1 (TESK1, Homo sapiens, UniProt Q15569) | binding, competition with immobilised ligand | 1 µM | remaining binding | 93%
O=C(Nc1cccnn1)N1CCN([C@@H]2CCOc3cc(C(F)(F)F)ccc32)CC1 | 5-hydroxytryptamine receptor 1B (Htr1b, Rattus norvegicus, UniProt P28564) | cell-free assay | 20 µM | inhibition | 9%
CCOC(=O)c1ccc(OC(=O)CCCCCNC(=N)N)cc1 | Ubiquitin carboxyl-terminal hydrolase isozyme L3 (UCHL3, Homo sapiens, UniProt P15374) | enzyme activity, inhibitor | 10 µM | inhibition | 4%
CCN(CC)CCCC[C@H](NC(=O)[C@H](CC(C)C)NC(=O)[C@H](C)NC(=O)[C@H](Cc1ccccc1)NC(=O)c1ccc(C(C)(C)C)cc1)C(=O)N[C@@H](CO)C(=O)OC | Bromodomain testis-specific protein, BD1 (BRDT, Homo sapiens, UniProt Q58F21) | thermal stability, DSF | 25 µM | ΔTm | -0.19 °C
Nc1ncc(-c2nc(N3CCOCC3)nc(N3CCOCC3)n2)c(C(F)F)n1 | PIM3 | binding, competition with immobilised ligand | 10 µM | remaining binding | 89%
C=CC(=O)N1CCC[C@@H](n2nc(-c3ccc(Oc4ccccc4)cc3)c3c(N)ncnc32)C1 | Dual specificity tyrosine-phosphorylation-regulated kinase 1B (DYRK1B, Homo sapiens, UniProt Q9Y463) | cell-free assay | 1 µM | remaining signal | 136%
